Screens (PubChem BioAssay)
These entries were drawn from the full list.
HKDC1 act: HKDC1 hexokinase activators, primary screen, biochemical, fluorescence, uHTS | Q2TB90 | recombinant HKDC1, G6PDH/diaphorase resazurin fluorescence; hits give low values | activity change, negative = activation, % at 20 µM | 340,000 compounds, 0.056% hits | AID 493187, 2011;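 active = activation of 40% or more at 20 µM, a change of -40% or lower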
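Material: in-house human HKDC1 enzyme, G6PDH and diaphorase coupling enzymes | Quantity: HKDC1 at 5 µg/mL final | Medium: Tris buffer at pH 8.0 containing MgCl2 | Compound dosing: 20 µM single dose | Schedule: 90 min reaction at room temperature, dark | Measured by: Resorufin fluorescence, 525/613 nm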
* = called active by the depositor.

SMILES | HKDC1 act
O=S(=O)(/N=C/c1c(O)ccc2ccccc12)c1ccccc1 | 44.2
Cc1nc([N+](=O)[O-])c(Br)n1CC(=O)c1ccc2ccccc2c1 | 45.7
O=[N+]([O-])c1ccc(-c2csc(N/N=C/c3cccnc3)n2)cc1 | 35.6
O=C1OC(c2ccccc2)=N/C1=C/c1cccc(OC(=O)c2cccs2)c1 | 39.4
COP(=O)(OC)c1ccc(NCc2cc(O)ccc2O)cc1 | 42.7
CCOC(=O)c1c(C)[nH]c(C2=NNC(=Nc3ccc(OCC)cc3)SC2)c1C | -136.6*
COc1ccc(S(=O)(=O)Nc2cc(SCC(=O)O)c(O)c3ccccc23)cc1 | 57.1
CC(C)c1nc2oc3c(NCc4ccccn4)ncnc3c2c2c1COC(C)(C)C2 | 35.3
CCC(C)C(N)C1=NC(C(=O)N[C@@H](CC(C)C)C(=O)N[C@H](CCC(=O)[O-])C(=O)N[C@H](C(=O)N[C@H]2CCCCNC(=O)[C@H](CC(N)=O)NC(=O)[C@@H](CC(=O)[O-])NC(=O)[C@H](Cc3cnc[nH]3)NC(=O)[C@@H](Cc3ccccc3)NC(=O)[C@H]([C@@H](C)CC)NC(=O)[C@@H](CCCN)NC2=O)[C@@H](C)CC)CS1.[Zn+2] (stereo not given in full) | 91.6
O=C(OCC(=O)N1CCN(C(=O)c2ccco2)CC1)c1cc(-c2ccco2)nc2ccccc12 | 37.1
